Source: article PMC6217654 (ACS Omega, 2018)
Peptide text beside a SMILES is read from it.

Legend:
[1] = system: reserpine-induced hypothermia mice; test: Antagonistic effect on reserpine-induced hypothermia in mice; type: in vivo; settings: p.o.; for CNS effect (reserpine-induced hypothermia), in words, SAR comparison: mice, data not shown or compared with 64
How it was run: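 Male ddY mice (bought at 6 weeks, 1-week quarantine, ~25 °C). Reserpine 3 mg/kg s.c.; mice with rectal temperature ≤30 °C about 18 h later were used. Test compound in saline p.o. at 5 μmol/kg, TRH at 50 μmol/kg, saline controls. Rectal temperature by thermistor before and up to 7 h post-dose. Trapezoidal AUC0–7h, with saline AUC subtracted. Mean ± SD, ≥3 animals.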

Free fraction ratio = type: in vitro ADME, rat; settings: in vitro
[2] = PK of TRH mimetics in rat, cassette dosing i.v. and p.o.; type: in vivo; settings: for MRT / Vd / clearance / half-life: male, Sprague-Dawley, plasma, iv, 1 umol/kg; for BA: oral 2 μmol/kg vs i.v. 1 μmol/kg
How it was run: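 Cassette dosing in rats (n = 2, 302–364 g). p.o.: 2 μmol/5 mL/kg in DMSO/0.5% methylcellulose 1/4. i.v.: 1 μmol/1 mL/kg in DMSO/propylene glycol 1/1. Heparinized jugular blood; plasma precipitated with methanol/acetonitrile 1/1; LC/MS/MS, ESI positive. t1/2 from terminal phase; MRT by linear trapezoid with monoexponential extrapolation; BA = dose-normalized po/iv AUC ratio. Mean of two animals.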

human TRH-R = settings: read-out: Ki for human TRH-R; in vitro binding, reported previously; cited from earlier work
[3] = cited from earlier work
[4] = PK of TRH and 79 after oral administration to fasted conscious rats; type: in vivo, rat; settings: male, Wistar, rat, plasma, po, 40 mg/kg
How it was run: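 Male Wistar rats (10–11 weeks, 230–274 g, n ≥ 4), fasted from the evening before dosing to the 12 h sample. Jugular cannula placed under isoflurane 2–3 days before. Single p.o. dose of 40 mg/4 mL/kg in saline. Heparinized blood (~0.3 mL) drawn via cannula; plasma deproteinized with methanol; HPLC with UV absorbance detection. Cmax, Tmax, AUC0–8h given as mean ± SD.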

[5] = system: rats with Ara-C-induced cerebellar damage; test: Ara-C-induced cerebellar ataxia in rats, open field fall index; type: in vivo, rat

NC(=O)[C@@H]1CCCN1C(=O)[C@H](Cc1cncs1)NC(=O)[C@@H]1CCC(=O)N1 [Compound 56, L-Pyroglutamyl-[3-(thiazol-5-yl)-L-alanyl]-L-prolinamide]
CNS effect (reserpine-induced hypothermia), in words, SAR comparison [1]: less than that of 64

NC(=O)[C@@H]1CSCN1C(=O)[C@H](Cc1cscn1)NC(=O)[C@@H]1CCC(=O)N1 [Compound 57, 3-{N-L-Pyroglutamyl-[3-(thiazol-4-yl)-L-alanyl]}-(4R)-4-thiazolidinecarboxamide] (HELM PEPTIDE1{[Glp].[O=C([C@H](Cc1cscn1)N[*:1])[*:2]].[O=C([C@@H]1CSCN1[*:1])[*:2]].[am]}$$$$V2.0)
CNS effect (reserpine-induced hypothermia), in words, SAR comparison [1]: less than that of 64

NC(=O)[C@@H]1CCCN1C(=O)[C@H](Cc1cscn1)NC(=O)[C@@H]1COC(=O)N1 [Compound 58, {[(4S)-(2-Oxooxazolidine-4-yl)carbonyl]-3-(thiazol-4-yl)-L-alanyl}-L-prolinamide]
CNS effect (reserpine-induced hypothermia), in words, SAR comparison [1]: maintained

C[C@H]1OC(=O)N(C)[C@@H]1C(=O)N[C@@H](Cc1cscn1)C(=O)N1CCC[C@H]1C(N)=O [Compound 60, {[(4S,5R)-3,5-Dimethyl-2-oxooxazolidine-4-carbonyl]-3-(thiazol-4-yl)-L-alanyl}-L-prolinamide]
CNS effect (reserpine-induced hypothermia), in words, SAR comparison [1]: decreased the CNS effects

C[C@H]1OC(=O)N(Cc2ccccc2)[C@@H]1C(=O)N[C@@H](Cc1cscn1)C(=O)N1CCC[C@H]1C(N)=O [Compound 61, {[(4S,5R)-3-Benzyl-5-Methyl-2-oxooxazolidine-4-carbonyl]-3-(thiazol-4-yl)-L-alanyl}-L-prolinamide]
CNS effect (reserpine-induced hypothermia), in words, SAR comparison [1]: decreased the CNS effects

C[C@H]1OC(=O)N[C@@H]1C(=O)N[C@@H](Cc1cncs1)C(=O)N1CCC[C@H]1C(N)=O [Compound 62]
CNS effect (reserpine-induced hypothermia), in words, SAR comparison [1]: less than that of 64

C[C@H]1OC(=O)N[C@@H]1C(=O)N[C@@H](Cc1cscn1)C(=O)N1CSC[C@H]1C(N)=O [Compound 63, 3-{N-[(4S,5R)-(5-Methyl-2-oxooxazolidine-4-yl)carbonyl]-3-(thiazol-4-yl)-L-alanyl}-(4R)-4-thiazolidinecarboxamide]
CNS effect (reserpine-induced hypothermia), in words, SAR comparison [1]: less than that of 64

C[C@@H]1OC(=O)N[C@@H]1C(=O)N[C@@H](Cc1cscn1)C(=O)N1CCC[C@H]1C(N)=O [Compound 64, {[(4S,5S)-(5-Methyl-2-oxooxazolidine-4-yl)carbonyl]-3-(thiazol-4-yl)-L-alanyl}-L-prolinamide]
fu: free fraction ratio in serum (Free fraction ratio): >99%
MRT [2]: 14.3 min
Vd [2]: 0.19 L/kg
clearance [2]: 13 mL/min/kg
half-life [2]: 13.5 min
BA [2]: 1.1%

C[C@@H]1OC(=O)N[C@@H]1C(=O)N[C@@H](Cc1cscn1)C(=O)N1CSC[C@H]1C(N)=O [Compound 68, 3-{N-[(4S,5S)-(5-Methyl-2-oxooxazolidine-4-yl)carbonyl]-3-(thiazol-4-yl)-L-alanyl}-(4R)-4-thiazolidinecarboxamide]
fu: free fraction ratio in serum (Free fraction ratio): >99%
MRT [2]: 11 min
Vd [2]: 0.16 L/kg
clearance [2]: 14.2 mL/min/kg
half-life [2]: 9.8 min

C[C@@H]1OC(=O)N[C@@H]1C(=O)N[C@@H](Cc1cscn1)C(=O)N1CCC[C@H]1C#N [Compound 69, 1-{N-[(4S,5S)-(5-Methyl-2-oxooxazolidine-4-yl)carbonyl]-3-(thiazol-4-yl)-L-alanyl}-(2S)-2-cyanopyrrolidine]
fu: free fraction ratio in serum (Free fraction ratio): >99%
MRT [2]: 14.6 min
Vd [2]: 0.25 L/kg
clearance [2]: 17.4 mL/min/kg
half-life [2]: 26.2 min

C[C@@H]1OC(=O)N[C@@H]1C(=O)N[C@@H](Cc1cscn1)C(=O)N1CCC[C@H]1C [Compound 70, 1-{N-[(4S,5S)-(5-Methyl-2-oxooxazolidine-4-yl)carbonyl]-3-(thiazol-4-yl)-L-alanyl}-(2R)-2-methylpyrrolidine]
fu: free fraction ratio in serum (Free fraction ratio): >99%
MRT [2]: 19.1 min
Vd [2]: 0.58 L/kg
clearance [2]: 30.6 mL/min/kg
half-life [2]: 21.6 min
BA [2]: 4.7%

C[C@@H]1OC(=O)N[C@@H]1C(=O)N[C@@H](Cc1cncs1)C(=O)N1CCC[C@H]1C [Compound 71, 1-{N-[(4S,5S)-(5-Methyl-2-oxooxazolidine-4-yl)carbonyl]-3-(thiazol-5-yl)-L-alanyl}-(2R)-2-methylpyrrolidine]
CNS effect (reserpine-induced hypothermia), in words, SAR comparison [1]: less than that of 64

C[C@@H]1OC(=O)N[C@@H]1C(=O)N[C@@H](Cc1c[nH]cn1)C(=O)N1CCC[C@H]1C [Compound 72, 1-{N-[(4S,5S)-(5-Methyl-2-oxooxazolidine-4-yl)carbonyl]-L-histidyl}-(2R)-2-methylpyrrolidine]
CNS effect (reserpine-induced hypothermia), in words, SAR comparison [1]: less than that of 64

C[C@@H]1OC(=O)N[C@@H]1C(=O)N[C@@H](Cc1cscn1)C(=O)N1CCC[C@H]1C(=O)OCc1ccccc1 [Compound 74, {[(4S,5S)-5-Methyl-2-oxooxazolidine-4-carbonyl]-3-(thiazol-4-yl)-L-alanyl}-L-proline Benzyl Ester]
CNS effect (reserpine-induced hypothermia), in words, SAR comparison [1]: less than that of 64

NC(=O)[C@@H]1CCCN1C(=O)[C@H](Cc1cnc[nH]1)NC(=O)[C@@H]1CCC(=O)N1 [TRH, L-pGlu–L-His–L-Pro-NH2, reference compound]
Ki (human TRH-R): 128 nM
t1/2 of degradation by the brain homogenate [3]: 7.9 min
rectal temperature compared with saline levels ([1]; 79 5 μmol/kg from 2 to 7 h, TRH 50 μmol/kg from 0 to 7 h): almost the same low rectal temperature profiles as the saline levels
rectal temperature ΔAUC0–7h = AUC0–7h(compounds) – AUC0–7h(saline) ([1]; reserpine-induced hypothermia mice, TRH 50 μmol/kg, 79 5 μmol/kg): –4.0 ± 3.3 °C·h
rectal temperature AUC0–7h ([1]; reserpine-induced hypothermia mice, TRH 50 μmol/kg, 79 5 μmol/kg, mean ± SD): 201.4 ± 3.3 °C·h
AUC(0-t) [4]: 68 ± 72 ng·h/mL
Cmax [4]: 50 ± 39 ng/mL
Tmax [4]: 45 ± 17.4 min
fall index ([5]; 10 mg/kg i.v. once, 30 min post-dose, mean ± SE, vehicle 2.06 ± 0.09): 1.05 ± 0.22
fall index ([5]; 30 mg/kg i.v. once, 30 min post-dose, mean ± SE, vehicle 2.06 ± 0.09): 0.87 ± 0.17
fall index ([5]; TRH 30, 100 and 300 mg/kg p.o. once daily for 7 days): no significant decrease
MRT [2]: 3.7 min
Vd [2]: 0.33 L/kg
clearance [2]: 89.2 mL/min/kg
half-life [2]: 3 min
